Reference: ChEMBL document CHEMBL2146436, “Synthesis and pharmacological investigation of azaphthalazinone human histamine H(1) receptor antagonists” (Bioorg Med Chem, 2012)

Assays:
[1] = Lipophilicity, log D of compound at pH 7.4; type: physicochemical; settings: buffer
Histamine H3 receptor = Histamine H3 receptor (Homo sapiens, UniProt Q9Y5N1); experiment: Antagonist activity at human H3 receptor expressed in CHO cells assessed as inhibition of histamine-induced GTPgamma[S] binding by scintillation proximity assay; type: functional, cell-based
Histamine H1 receptor [2] = biological target: T1, Histamine H1 receptor (Homo sapiens, UniProt P35367); experiment: Antagonist activity at human H1 receptor expressed in CHO cells assessed as inhibition of calcium mobilization by FLIPR assay; type: functional, cell-based
Outline: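 Intact CHO cells expressing recombinant human H1 receptor were loaded with Fluo-4AM. Inhibition of agonist-induced calcium mobilisation was read in a plate-based FLIPR instrument and expressed as pKi, with the number of determinations given.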

[3] = biological target: T2, Alpha-1B adrenergic receptor (Homo sapiens, UniProt P35368); experiment: Antagonist activity at human adrenergic alpha1B receptor expressed in rat fibroblasts by plate-based calcium imaging; type: functional
T2 sequence (P35368 whole entry): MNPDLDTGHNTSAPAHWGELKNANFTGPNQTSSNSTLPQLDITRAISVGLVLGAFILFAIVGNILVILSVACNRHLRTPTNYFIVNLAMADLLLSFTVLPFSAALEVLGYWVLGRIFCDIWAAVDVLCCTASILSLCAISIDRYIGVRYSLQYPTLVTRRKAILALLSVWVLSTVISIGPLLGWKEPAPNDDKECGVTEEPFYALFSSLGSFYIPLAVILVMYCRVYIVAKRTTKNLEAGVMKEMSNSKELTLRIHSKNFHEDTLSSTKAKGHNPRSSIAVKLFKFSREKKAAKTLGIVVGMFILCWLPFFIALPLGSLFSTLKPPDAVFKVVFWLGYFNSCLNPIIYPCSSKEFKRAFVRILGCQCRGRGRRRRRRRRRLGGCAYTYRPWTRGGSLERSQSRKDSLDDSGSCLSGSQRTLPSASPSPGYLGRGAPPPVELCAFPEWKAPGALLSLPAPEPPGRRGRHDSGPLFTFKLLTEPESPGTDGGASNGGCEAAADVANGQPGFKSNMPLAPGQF
Outline: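 Plate-based calcium imaging in intact Rat1 fibroblast cells expressing the α1B adrenoceptor. Antagonist affinity is expressed as pKi, with the number of determinations given.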

[4] = biological target: T3, Alpha-1A adrenergic receptor (Homo sapiens, UniProt P35348); experiment: Antagonist activity at human adrenergic alpha1A receptor expressed in rat fibroblasts by plate-based calcium imaging; type: functional
T3 sequence (P35348 whole entry): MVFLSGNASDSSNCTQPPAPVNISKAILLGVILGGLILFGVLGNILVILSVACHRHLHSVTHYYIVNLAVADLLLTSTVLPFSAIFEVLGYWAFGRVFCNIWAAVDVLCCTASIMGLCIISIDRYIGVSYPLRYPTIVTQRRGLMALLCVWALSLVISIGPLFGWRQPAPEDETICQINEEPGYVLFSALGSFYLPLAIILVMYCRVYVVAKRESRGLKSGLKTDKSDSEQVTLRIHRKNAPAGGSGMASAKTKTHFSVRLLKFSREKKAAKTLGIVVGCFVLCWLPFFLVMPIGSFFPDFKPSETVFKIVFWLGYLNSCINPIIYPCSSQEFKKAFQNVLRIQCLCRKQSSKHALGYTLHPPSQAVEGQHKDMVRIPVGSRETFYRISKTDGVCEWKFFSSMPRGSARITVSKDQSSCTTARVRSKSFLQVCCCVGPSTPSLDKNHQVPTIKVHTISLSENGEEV

CHO [5] = experiment: Selectivity ratio of pKi for human H3 receptor expressed in CHO cells to pKi for human adrenergic alpha1B receptor expressed in rat fibroblast; type: cell-based
Outline: (§1)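 Ratio of two pKi values. The H3 pKi comes from membranes of CHO cells transfected with cloned human H3, read as reduction of histamine-stimulated GTPγS binding by scintillation proximity detection. The α1A or α1B pKi comes from intact Rat1 fibroblast cells expressing that receptor, read by plate-based calcium imaging.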

CHO [6] = experiment: Selectivity ratio of pKi for human H3 receptor expressed in CHO cells to pKi for human adrenergic alpha1A receptor expressed in rat fibroblast; type: cell-based; outline: as §1
CHO [7] = experiment: Selectivity ratio of pKi for human H3 receptor expressed in CHO cells to pKi for human H1 receptor expressed in CHO cells; type: cell-based
Outline: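 Ratio of two pKi values. The H3 pKi comes from membranes of CHO cells transfected with cloned human H3 receptor, read as reduction of histamine-stimulated GTPγS binding by scintillation proximity detection. The H1 pKi comes from intact CHO cells expressing recombinant human H1, read as inhibition of agonist-induced calcium mobilisation (Fluo-4AM dye, FLIPR plate-based imaging).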

[8] = biological target: Voltage-gated inwardly rectifying potassium channel KCNH2 (Homo sapiens, UniProt Q12809); experiment: Displacement of [3H]dofetilide from human ERG
Histamine H1 receptor [9] = biological target: T1, Histamine H1 receptor; experiment: Antagonist activity against human CHO cells H1 receptor at 100 nM after 30 mins by FLIPR assay; type: functional, cell-based; settings: read-out: pA2 (converted)
Outline: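 Modified lower-throughput FLIPR assay in CHO cells expressing recombinant human H1. Histamine concentration–response curves were run without antagonist and with a single 100 nM antagonist concentration after 30 min incubation. EC50 values came from a four-parameter logistic fit. pA2 = log(DR−1) − log[B], where DR is the ratio of the EC50 with antagonist to the control EC50. Values are mean ± SEM, with SD given when n<3.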

Sequence of Histamine H3 receptor (Q9Y5N1 whole entry): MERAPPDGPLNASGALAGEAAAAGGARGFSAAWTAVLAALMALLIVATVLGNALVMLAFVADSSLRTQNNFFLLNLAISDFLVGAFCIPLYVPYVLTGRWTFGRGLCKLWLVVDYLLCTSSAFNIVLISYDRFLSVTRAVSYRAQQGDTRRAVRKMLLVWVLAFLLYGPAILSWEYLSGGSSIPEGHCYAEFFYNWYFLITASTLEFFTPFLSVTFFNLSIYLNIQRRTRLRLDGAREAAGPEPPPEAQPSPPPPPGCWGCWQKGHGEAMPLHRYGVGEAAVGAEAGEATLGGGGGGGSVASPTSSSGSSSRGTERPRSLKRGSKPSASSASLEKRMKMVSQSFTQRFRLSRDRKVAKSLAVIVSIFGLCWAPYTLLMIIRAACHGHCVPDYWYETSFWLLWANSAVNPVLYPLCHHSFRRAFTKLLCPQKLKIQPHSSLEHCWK
T1 sequence (P35367 whole entry): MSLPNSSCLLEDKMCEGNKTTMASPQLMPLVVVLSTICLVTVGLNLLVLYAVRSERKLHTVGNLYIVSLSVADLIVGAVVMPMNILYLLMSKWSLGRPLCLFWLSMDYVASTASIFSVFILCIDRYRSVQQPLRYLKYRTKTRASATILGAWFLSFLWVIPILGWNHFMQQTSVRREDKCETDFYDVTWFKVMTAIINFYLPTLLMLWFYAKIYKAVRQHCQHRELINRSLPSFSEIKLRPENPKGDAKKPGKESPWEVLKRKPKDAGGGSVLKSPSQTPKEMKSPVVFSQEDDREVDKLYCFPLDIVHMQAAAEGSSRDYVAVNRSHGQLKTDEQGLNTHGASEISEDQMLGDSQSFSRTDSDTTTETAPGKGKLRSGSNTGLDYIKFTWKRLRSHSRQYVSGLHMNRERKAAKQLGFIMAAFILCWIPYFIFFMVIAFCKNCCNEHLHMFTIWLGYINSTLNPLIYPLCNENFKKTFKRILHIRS
Sequence of Voltage-gated inwardly rectifying potassium channel KCNH2 (Q12809 whole entry): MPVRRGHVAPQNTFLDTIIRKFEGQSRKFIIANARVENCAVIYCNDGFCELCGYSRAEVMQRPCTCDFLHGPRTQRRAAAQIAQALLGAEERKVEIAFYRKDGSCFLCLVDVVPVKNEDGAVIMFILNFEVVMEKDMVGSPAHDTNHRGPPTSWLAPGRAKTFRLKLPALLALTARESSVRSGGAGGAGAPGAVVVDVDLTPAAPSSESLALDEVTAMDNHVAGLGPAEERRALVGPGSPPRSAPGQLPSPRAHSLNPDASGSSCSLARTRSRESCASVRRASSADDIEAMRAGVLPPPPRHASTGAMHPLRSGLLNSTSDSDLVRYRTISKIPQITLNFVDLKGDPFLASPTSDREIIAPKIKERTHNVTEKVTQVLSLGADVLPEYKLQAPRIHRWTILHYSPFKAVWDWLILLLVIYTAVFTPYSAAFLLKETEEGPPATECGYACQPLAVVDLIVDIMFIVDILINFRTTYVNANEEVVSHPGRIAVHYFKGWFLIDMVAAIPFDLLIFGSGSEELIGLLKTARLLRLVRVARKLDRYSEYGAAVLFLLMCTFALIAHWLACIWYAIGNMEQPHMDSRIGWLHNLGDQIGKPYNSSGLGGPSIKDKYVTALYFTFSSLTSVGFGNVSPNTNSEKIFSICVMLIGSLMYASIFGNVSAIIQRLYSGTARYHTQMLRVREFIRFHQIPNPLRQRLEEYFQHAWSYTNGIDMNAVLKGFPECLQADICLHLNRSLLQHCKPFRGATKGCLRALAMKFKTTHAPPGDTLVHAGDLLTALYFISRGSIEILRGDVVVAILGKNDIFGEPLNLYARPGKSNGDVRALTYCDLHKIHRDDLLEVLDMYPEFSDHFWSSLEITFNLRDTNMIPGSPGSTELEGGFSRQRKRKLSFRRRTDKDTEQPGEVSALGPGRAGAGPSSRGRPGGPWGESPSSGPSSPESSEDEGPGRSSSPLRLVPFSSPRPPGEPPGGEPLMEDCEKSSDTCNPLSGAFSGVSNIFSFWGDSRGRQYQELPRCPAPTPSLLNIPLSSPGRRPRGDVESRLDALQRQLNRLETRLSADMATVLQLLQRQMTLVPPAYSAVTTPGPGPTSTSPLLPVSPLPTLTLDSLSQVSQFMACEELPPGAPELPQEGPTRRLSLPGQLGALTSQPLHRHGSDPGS

| logD [1] | Ki (Histamine H3 receptor) [nM] | Ki (Histamine H1 receptor [2]) [nM] | Ki [3] [nM] | Ki [4] [nM] | Kb (Histamine H1 receptor [9]) [nM] | Compound | Ratio pKi (CHO [5]) | Ratio pKi (CHO [6]) | Ratio pKi (CHO [7]) | IC50 [8] [nM] |
| --- | --- | --- | --- | --- | --- | --- | --- | --- | --- | --- |
| 1.7 | 631 | 1.29 | 251 | 398 | 3.98 | CN1CCC[C@@H]1Cn1nc(Cc2ccc(Cl)cc2)c2nccnc2c1=O | – | – | – | – |
| 3.2 | 631 | 0.398 | 7.94 | 6.31 | 0.1 | CCCCN1CCC[C@@H]1Cn1nc(Cc2ccc(Cl)cc2)c2cnccc2c1=O | 10 | 10 | 2.7 | 50.1 |
| 3 | 437 | 0.162 | 10 | 31.6 | 0.1 | CN1CCC[C@@H]1Cn1nc(Cc2ccc(Cl)cc2)c2ccccc2c1=O | – | – | – | – |
| 1.7 | – | 0.355 | 158 | 631 | 0.501 | CN1CCC[C@@H]1Cn1nc(Cc2ccc(Cl)cc2)c2cccnc2c1=O | – | – | – | – |
| 2.7 | – | 0.251 | 10 | – | 0.251 | COCCN1CCC[C@@H]1Cn1nc(Cc2ccc(Cl)cc2)c2cnccc2c1=O | – | – | – | – |
| 3.3 | 398 | 0.513 | 12.6 | 20 | – | COCCN1CCC[C@@H]1Cn1nc(Cc2ccc(Cl)cc2)c2ccccc2c1=O | – | – | – | – |
| 2.2 | 398 | 0.692 | – | 20 | 2.51 | CN1CCC[C@@H]1Cn1nc(Cc2ccc(Cl)cc2)c2ccncc2c1=O | – | – | – | – |
| 1.9 | 398 | 0.347 | – | 12.6 | 0.316 | CN1CCC[C@@H]1Cn1nc(Cc2ccc(Cl)cc2)c2cnccc2c1=O | – | – | – | – |
| 2.7 | 316 | 0.316 | 50.1 | 200 | 0.316 | CN1CCC[C@@H]1Cn1nc(Cc2ccc(Cl)cc2)c2ncccc2c1=O | – | – | – | – |
| 2.1 | 631 | 1 | 316 | 316 | 0.794 | COCCN1CCC[C@@H]1Cn1nc(Cc2ccc(Cl)cc2)c2cccnc2c1=O | – | – | – | – |

More lines, now with the values behind:

| Compound | logD [1] | Ki (Histamine H3 receptor) [nM] | Ki (Histamine H1 receptor [2]) [nM] | Ki [3] [nM] | Ki [4] [nM] | Kb (Histamine H1 receptor [9]) [nM] | Ratio pKi (CHO [5]) | Ratio pKi (CHO [6]) | Ratio pKi (CHO [7]) | IC50 [8] [nM] |
| --- | --- | --- | --- | --- | --- | --- | --- | --- | --- | --- |
| CN1CCCC(n2nc(Cc3ccc(Cl)cc3)c3ccccc3c2=O)CC1 (centres undefined) [AZELASTINE] | 2.3 | 148 | – | – | – | – | – | – | – | – |
| COCCN1CCC[C@@H]1Cn1nc(Cc2ccc(Cl)cc2)c2ncccc2c1=O | 2.9 | – | 0.537 | 39.8 | 158 | – | – | – | – | – |
| O=c1c2ccncc2c(Cc2ccc(Cl)cc2)nn1C[C@H]1CCCN1CCCCc1ccc(OCCCN2CCCCCC2)cc1 | – | 0.562 | 17.4 | 39.8 | 31.6 | 1 | 10 | 10 | 2.7 | 158 |
| O=c1c2ccccc2c(Cc2ccc(Cl)cc2)nn1C[C@H]1CCCN1CCCCc1ccc(OCCCN2CCCCCC2)cc1 [GSK-1004723] | 3.2 | – | – | – | – | – | – | – | – | – |
| CCCCN1CCC[C@@H]1Cn1nc(Cc2ccc(Cl)cc2)c2ncccc2c1=O | 3.4 | 631 | 0.631 | 20 | 50.1 | – | – | – | – | – |
| CCCCN1CCC[C@@H]1Cn1nc(Cc2ccc(Cl)cc2)c2ccccc2c1=O | 3.1 | 437 | 0.912 | – | – | 0.0398 | – | – | – | – |
| CCCCN1CCC[C@@H]1Cn1nc(Cc2ccc(Cl)cc2)c2cccnc2c1=O | 2.8 | 631 | 0.631 | 100 | 100 | 0.316 | – | – | – | – |
